Calls of active or inactive are those of the source. The rule behind the calls is not given here.

The values that follow come from ChEMBL document CHEMBL2010644, “Evaluation and discovery of novel synthetic chalcone derivatives as anti-inflammatory agents” (J Med Chem, 2011).

The subject of assay [1] is RAW264.7. Briefly: Antiinflammatory activity in mouse RAW264.7 cells assessed as inhibition of LPS-induced TNFalpha production incubated for 2 hrs prior to LPS-challenge measured after 22 hrs by ELISA. It is filed as functional, cell-based. An outline of the steps: (§1)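 RAW264.7 cells grown in DMEM with 10% FBS at 37 °C, 5% CO2, plated at 1.2 × 10^6/plate overnight. Compound pretreatment 2 h (screen at 10 μM; dose-response at 2.5, 5.0, 10 μM), then LPS 0.5 μg/mL for 22 h. Medium TNF-α or IL-6 measured by ELISA, normalized to cell protein, expressed as % of LPS control; IC50 derived from dose series.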

The species named for the next assay is Mus musculus. The assay is described as follows: Inhibition of LPS-induced ERK phosphorylation in ICR mouse primary peritoneal macrophages at 10 uM incubated for 2 hrs prior to LPS-challenge measured after 1 hr by Western blot analysis. An outline of the steps:
(§2)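 Cells pretreated 2 h with DMSO or compound (10 μM in the single-concentration set; 2.5, 5.0, 10, 20 μM in the dose series), then LPS 0.5 μg/mL for 1 h. p-ERK, ERK, p-p38 and p38 detected by Western blot with actin loading control; optical density ratio reported. Mean ± SE, three independent experiments.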

In assay [2] the test system is Peritoneal macrophage cell. The assay is described as follows: Antiinflammatory activity in ICR mouse primary peritoneal macrophages assessed as downregulation of high glucose-induced IL6 mRNA expression at 10 uM incubated for 2 hrs prior to high glucose-challenge measured after 3 hrs by RT-qPCR analysis. Type of assay: functional, cell-based. An outline of the steps: (§3)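 Peritoneal macrophages (1 × 10^6) pretreated with compound (10 μM) or DMSO for 2 h, then high glucose (25 mM) for 3 h. Low-glucose reference cells kept in RPMI-1640 with 5.5 mM glucose. TNF-α, IL-1β, IL-6 and IL-12 mRNA measured by RT-qPCR on whole-cell RNA. Mean ± SEM, three independent experiments run in duplicate.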

The test system of assay [3] is Peritoneal macrophage cell. The assay is described as follows: Antiinflammatory activity in ICR mouse primary peritoneal macrophages assessed as downregulation of LPS-induced IL-12 mRNA expression at 10 uM incubated for 2 hrs prior to LPS-challenge measured after 6 hrs by RT-qPCR analysis. Type of assay: functional, cell-based. An outline of the steps:
(§4)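 Macrophages pretreated 2 h with compound at 10 μM or vehicle, then LPS 0.5 μg/mL for 6 h. mRNA of TNF-α, IL-6, COX-2, IL-1β and IL-12 quantified by RT-qPCR, normalized to β-actin mRNA and expressed as ratio to DMSO. Mean ± SD of four to seven independent experiments.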

Assay [4] relates to RAW264.7. The assay is described as follows: Antiinflammatory activity in mouse RAW264.7 cells assessed as inhibition of LPS-induced IL6 production at 10 uM incubated for 2 hrs prior to LPS-challenge measured after 22 hrs by ELISA. It is filed as functional, cell-based. An outline of the steps:
as §1

Assay [5] concerns RAW264.7. The assay is described as follows: Antiinflammatory activity in mouse RAW264.7 cells assessed as inhibition of LPS-induced TNFalpha production at 10 uM incubated for 2 hrs prior to LPS-challenge measured after 22 hrs by ELISA relative to control. It is filed as functional. An outline of the steps: as §1
Assay [6] has as its system RAW264.7. Briefly: Antiinflammatory activity in mouse RAW264.7 cells assessed as inhibition of LPS-induced IL6 production incubated for 2 hrs prior to LPS-challenge measured after 22 hrs by ELISA. It is filed as functional, cell-based. An outline of the steps:
as §1

In assay [7] the test system is Peritoneal macrophage cell. The assay is described as follows: Antiinflammatory activity in ICR mouse primary peritoneal macrophages assessed as downregulation of high glucose-induced IL12 mRNA expression at 10 uM incubated for 2 hrs prior to high glucose-challenge measured after 3 hrs by RT-qPCR analysis. It is filed as functional, cell-based. An outline of the steps:
as §3

Assay [8] concerns Peritoneal macrophage cell. The assay is described as follows: Antiinflammatory activity in ICR mouse primary peritoneal macrophages assessed as downregulation of LPS-induced IL-1beta mRNA expression at 10 uM incubated for 2 hrs prior to LPS-challenge measured after 6 hrs by RT-qPCR analysis. Type of assay: functional, cell-based. An outline of the steps:
as §4

Assay [9] relates to RAW264.7. Briefly: Antiinflammatory activity in mouse RAW264.7 cells assessed as inhibition of LPS-induced IL6 production at 10 uM incubated for 2 hrs prior to LPS-challenge measured after 22 hrs by ELISA relative to control. It is filed as functional. An outline of the steps: as §1
Assay [10] has as its system Peritoneal macrophage cell. The assay is described as follows: Antiinflammatory activity in ICR mouse primary peritoneal macrophages assessed as downregulation of high glucose-induced IL1beta mRNA expression at 10 uM incubated for 2 hrs prior to high glucose-challenge measured after 3 hrs by RT-qPCR analysis. Type of assay: functional, cell-based. In short, it runs like this: as §3

Assay [11] addresses MAP kinase p38 (Mus musculus) (UniProt P47811+O08911+Q9WUI1+Q9Z1B7). Briefly: Inhibition of LPS-induced p38 phosphorylation in ICR mouse primary peritoneal macrophages at 10 uM incubated for 2 hrs prior to LPS-challenge measured after 1 hr by Western blot analysis. In short, it runs like this:
as §2

The subject of assay [12] is Peritoneal macrophage cell. Briefly: Antiinflammatory activity in ICR mouse primary peritoneal macrophages assessed as downregulation of LPS-induced COX-2 mRNA expression at 10 uM incubated for 2 hrs prior to LPS-challenge measured after 6 hrs by RT-qPCR analysis. Type of assay: functional, cell-based. An outline of the steps: as §4
Assay [13] has as its system Peritoneal macrophage cell. Briefly: Antiinflammatory activity in ICR mouse primary peritoneal macrophages assessed as downregulation of LPS-induced IL-6 mRNA expression at 10 uM incubated for 2 hrs prior to LPS-challenge measured after 6 hrs by RT-qPCR analysis. It is filed as functional, cell-based. In short, it runs like this: as §4
In assay [14] the test system is Peritoneal macrophage cell. The assay is described as follows: Antiinflammatory activity in ICR mouse primary peritoneal macrophages assessed as downregulation of high glucose-induced TNFalpha mRNA expression at 10 uM incubated for 2 hrs prior to high glucose-challenge measured after 3 hrs by RT-qPCR analysis. It is filed as functional, cell-based. An outline of the steps:
as §3

For assay [15], the system named is RAW264.7. The assay is described as follows: Antiinflammatory activity in mouse RAW264.7 cells assessed as inhibition of LPS-induced TNFalpha production at 10 uM incubated for 2 hrs prior to LPS-challenge measured after 22 hrs by ELISA. It is filed as functional, cell-based. In short, it runs like this:
as §1

Assay [16] concerns Peritoneal macrophage cell. The assay is described as follows: Antiinflammatory activity in ICR mouse primary peritoneal macrophages assessed as downregulation of LPS-induced TNF-alpha mRNA expression at 10 uM incubated for 2 hrs prior to LPS-challenge measured after 6 hrs by RT-qPCR analysis. It is filed as functional, cell-based. An outline of the steps:
as §4

For the compound `COc1cc(C(=O)/C=C/c2ccc(N(C)C)cc2)cc(OC)c1OC`, the figures for the IC50 with RAW264.7 [1] and in the assay on RAW264.7 [6] were 2.9 µM and 6.88 µM, respectively. Also, the inhibition entry in the assay with RAW264.7 [1] and with RAW264.7 [6] was “Dose-dependent effect” throughout. In addition, the inhibition result (in the assay listed under Mus musculus; in the assay on RAW264.7 [4]; in [11]; with RAW264.7 [15]) was “Active” in each case. Moreover, the result in [2], in [8] and in assay [12] was inactive. The outcome in assay [3], in assay [7], in assay [10], in [13], in assay [14] and in [16] was Active. For the same compound, the inhibition at 10 µM in the assay with RAW264.7 [5] worked out at 61.2%; in the assay on RAW264.7 [9], 73.4%.
